pIC50: −log10 of the molar value. The source made the active and inactive calls. No cut-off for these calls is given here.
How the values were obtained:
Heat shock protein HSP90 [1] = target: T1, Heat shock protein HSP90 (Homo sapiens, UniProt P07900+P08238); assay: Inhibition of HSP90 […] in human SKBR3 cells assessed as induction of heat shock response by measuring increase in HSP70 protein level at 0.5 to 5 times antiproliferative IC50 incubated for 24 hrs by Western blot analysis; assay type: cell-based
MCF7 [2] = assay: Ratio of IC50 for N-((1r,4r)-4-(4-(3-(dimethylamino)propoxy)phenyl)cyclohexyl)-3',6-dimethoxybiphenyl-3-carboxamide to IC50 for test compound for antiproliferative activity against human MCF7 cells; assay type: functional
MCF7 [3] = assay: Antiproliferative activity against human MCF7 cells by MTT assay; assay type: functional, cell-based
SK-BR-3 [4] = assay: Antiproliferative activity against human SKBR3 cells by MTT assay; assay type: functional, cell-based
Heat shock protein HSP90 [5] = target: T1, Heat shock protein HSP90; assay: Inhibition of HSP90 at C-terminus in human SKBR3 cells assessed as Her2 protein degradation at 0.5 to 5 times antiproliferative IC50 incubated for 24 hrs by Western blot analysis; assay type: cell-based
[6] = Drug uptake in mitochondria in human PC3 cells incubated for 24 hrs by LC/MS analysis; assay type: ADME; conditions: pc-3, 24 h
How it was run: (§1)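 PC3 cells treated for 24 h, then separated into subcellular fractions; the compound in each isolated fraction was quantified by LC-MS.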

HCT-116 = assay: Antiproliferative activity against human HCT116 cells by MTT assay; assay type: functional, cell-based
PC-3 = assay: Antiproliferative activity against human PC3 cells by MTT assay; assay type: functional, cell-based
Heat shock protein HSP90 [7] = target: T1, Heat shock protein HSP90; assay: Inhibition of HSP90 at C-terminus in human SKBR3 cells assessed as induction of Raf1 protein degradation at 0.5 to 5 times antiproliferative IC50 incubated for 24 hrs by Western blot analysis; assay type: cell-based
[8] = Drug uptake in cytoplasm in human PC3 cells assessed as lowered drug accumulation incubated for 24 hrs by LC/MS analysis; assay type: ADME, subcellular; conditions: pc-3, 24 h; how it was run: as §1
Heat shock protein HSP90 [9] = target: T1, Heat shock protein HSP90; assay: Inhibition of HSP90 at C-terminus in human SKBR3 cells assessed as AKT protein degradation at 0.5 to 5 times antiproliferative IC50 incubated for 24 hrs by Western blot analysis; assay type: cell-based
MCF7 [10] = assay: Ratio of IC50 for N-(7-(3-(dimethylamino)propoxy)-8-methyl-2-oxo-2H-chromen-3-yl)-3',6-dimethoxybiphenyl-3-carboxamide to IC50 for test compound for antiproliferative activity against human MCF7 cells; assay type: functional
Heat shock protein HSP90 [11] = target: T1, Heat shock protein HSP90; assay: Inhibition of HSP90 at C-terminus in human SKBR3 cells assessed as induction of CDK4 protein degradation at 0.5 to 5 times antiproliferative IC50 incubated for 24 hrs by Western blot analysis; assay type: cell-based
MCF7 [12] = assay: Ratio of IC50 for N-(4'-(3-(dimethylamino)propoxy)biphenyl-4-yl)-3',6-dimethoxybiphenyl-3-carboxamide to IC50 for test compound for antiproliferative activity against human MCF7 cells; assay type: functional
SK-BR-3 [13] = assay: Ratio of IC50 for N-(4'-(3-(dimethylamino)propoxy)biphenyl-4-yl)-3',6-dimethoxybiphenyl-3-carboxamide to IC50 for test compound for antiproliferative activity against human SKBR3 cells; assay type: functional

Row | Structure (SMILES) | Activity (Heat shock protein HSP90 [1]) | Ratio IC50 (MCF7 [2]) | pIC50 (MCF7 [3]) | pIC50 (SK-BR-3 [4]) | inhibition (Heat shock protein HSP90 [5]) | Drug uptake [6] | pIC50 (HCT-116) | pIC50 (PC-3) | inhibition (Heat shock protein HSP90 [7]) | Drug uptake [8] | inhibition (Heat shock protein HSP90 [9]) | Ratio IC50 (MCF7 [10]) | inhibition (Heat shock protein HSP90 [11]) | Ratio IC50 (MCF7 [12]) | Ratio IC50 (SK-BR-3 [13])
1 | COc1cccc(-c2cc(C(=O)N[C@H]3CC[C@H](c4ccc(OCCC[P+](c5ccccc5)(c5ccccc5)c5ccccc5)cc4)CC3)ccc2OC)c1.[Br-] | Non-Toxic | 2 | 6.77 | 6.64 | inactive | Active | 6.42 | 5.81 | Active | Active | inactive |  |  |  | 
2 | COc1cccc(-c2cc(C(=O)Nc3cc4ccc(OCCC[P+](c5ccccc5)(c5ccccc5)c5ccccc5)c(C)c4oc3=O)ccc2OC)c1.[Br-] | Non-Toxic |  | 6.10 | 6.51 | inactive | Active | 6.19 | 5.71 | Active | Active | inactive | 2 | Active |  | 
3 | COc1cccc(-c2cc(C(=O)Nc3cc4ccc(OCCCN(C)C)c(C)c4oc3=O)ccc2OC)c1 |  |  | 5.74 | 6.07 |  | Active | 6.08 | 6.00 |  |  |  |  |  |  | 
4 | COc1cccc(-c2cc(C(=O)N[C@H]3CC[C@H](c4ccc(OCCCN(C)C)cc4)CC3)ccc2OC)c1 |  |  | 6.47 | 6.60 |  | Active |  |  |  |  |  |  |  |  | 
5 | COc1cccc(-c2cc(C(=O)Nc3ccc(-c4ccc(OCCC[P+](c5ccccc5)(c5ccccc5)c5ccccc5)cc4)cc3)ccc2OC)c1.[Br-] | Non-Toxic |  | 6.03 | 6.68 | inactive | Active | 6.35 | 5.53 | Active | Active | inactive |  | Active | 2 | 10
6 | COc1cccc(-c2cc(C(=O)Nc3ccc(-c4ccc(OCCCN(C)C)cc4)cc3)ccc2OC)c1 |  |  | 5.67 | 5.69 |  | Active | 5.83 | 5.45 |  |  |  |  |  |  | 

— ChEMBL document CHEMBL4304822, “Mitochondrial-targeted Hsp90 C-terminal inhibitors manifest anti-proliferative activity” (Bioorg Med Chem Lett, 2019)
